Where “and” joins values, the source holds several entries; their conditions need not be identical. Equal values may be shown once.
Key:
COX-1 = biological target: T1, COX-1 (Ovis aries, UniProt P05979); test: In vitro COX-1 inhibition assay; assay type: biochemical, ovine
T1 sequence (P05979 25-600): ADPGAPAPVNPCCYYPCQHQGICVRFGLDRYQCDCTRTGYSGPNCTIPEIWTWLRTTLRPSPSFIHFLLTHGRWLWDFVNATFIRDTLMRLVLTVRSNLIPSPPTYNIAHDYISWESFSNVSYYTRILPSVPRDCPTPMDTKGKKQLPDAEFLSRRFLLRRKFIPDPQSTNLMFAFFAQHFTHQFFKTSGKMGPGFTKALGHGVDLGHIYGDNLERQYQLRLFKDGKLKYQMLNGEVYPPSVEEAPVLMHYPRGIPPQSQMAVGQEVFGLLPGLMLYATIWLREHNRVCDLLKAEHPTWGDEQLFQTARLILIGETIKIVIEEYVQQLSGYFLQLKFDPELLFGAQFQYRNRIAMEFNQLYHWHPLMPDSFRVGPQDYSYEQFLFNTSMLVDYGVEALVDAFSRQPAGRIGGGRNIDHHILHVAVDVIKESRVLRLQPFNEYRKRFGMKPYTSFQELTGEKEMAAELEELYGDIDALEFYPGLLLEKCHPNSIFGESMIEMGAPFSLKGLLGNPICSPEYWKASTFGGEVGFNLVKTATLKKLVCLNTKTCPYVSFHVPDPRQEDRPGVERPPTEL

HepG2 = test: MTS assay, hepatocellular carcinoma HepG2; assay type: cell-based; conditions: Homo sapiens, HepG2, 72 h, read-out: IC50 HepG2
How it was run: (§1)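 Cells grown in RPMI 1640 with 10% FBS, 1% penicillin/streptomycin and 1% L-glutamine, trypsinised and counted by hemocytometer. Seeded at 1 × 10^3 cells/well and left 24 h at 37 °C. Test compound added at 300, 100, 50 and 10 µM for 72 h at 37 °C, then removed. […] Triplicate, mean ± SD.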

HeLa = test: MTS assay, cervical adenocarcinoma HeLa; assay type: cell-based; conditions: Homo sapiens, 72 h, read-out: IC50 HeLa
How it was run: as §1

Hep3B = test: MTS assay, hepatocellular carcinoma Hep3B; assay type: cell-based; conditions: Homo sapiens, 72 h, read-out: IC50 Hep3B
How it was run: as §1

MCF-7 = test: MTS assay, breast carcinoma MCF-7; assay type: cell-based; conditions: Homo sapiens, MCF7, 72 h, read-out: IC50 MCF-7
How it was run: as §1

[1] = MTS cytotoxicity assay, normal cell line LX-2; assay type: cell-based; conditions: human, LX-2 cells (normal cell line), CC50 LX-2, normal cell line
How it was run: (§2)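 LX-2 cells seeded at 1 × 10^3 cells/well and left 24 h at 37 °C. Exposed to test compound at 300, 100, 50 and 10 µM for 72 h at 37 °C, with 5-FU as positive control. […] Triplicate, mean ± SD.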

B16F1 = test: MTS assay, melanoma B16F1; assay type: cell-based; conditions: Mus musculus, B16-F1, 72 h, read-out: IC50 B16F1
How it was run: as §1

CaCo-2 = test: MTS assay, colorectal adenocarcinoma Caco-2; assay type: cell-based; conditions: Homo sapiens, Caco-2, 72 h, read-out: IC50 CaCo-2
How it was run: as §1

COLO205 = test: MTS assay, colon adenocarcinoma COLO205; assay type: cell-based; conditions: Homo sapiens, COLO 205, 72 h, read-out: IC50 COLO205
How it was run: as §1

human recombinant COX-2 = biological target: T2, human recombinant COX-2 (Homo sapiens, UniProt P35354); test: In vitro COX-2 inhibition assay; assay type: biochemical; conditions: for SI (selectivity index / selectivity ratio): IC50 COX-1 divided by IC50 COX-2; for IC50: IC50 COX-2
T2 sequence (P35354 18-604): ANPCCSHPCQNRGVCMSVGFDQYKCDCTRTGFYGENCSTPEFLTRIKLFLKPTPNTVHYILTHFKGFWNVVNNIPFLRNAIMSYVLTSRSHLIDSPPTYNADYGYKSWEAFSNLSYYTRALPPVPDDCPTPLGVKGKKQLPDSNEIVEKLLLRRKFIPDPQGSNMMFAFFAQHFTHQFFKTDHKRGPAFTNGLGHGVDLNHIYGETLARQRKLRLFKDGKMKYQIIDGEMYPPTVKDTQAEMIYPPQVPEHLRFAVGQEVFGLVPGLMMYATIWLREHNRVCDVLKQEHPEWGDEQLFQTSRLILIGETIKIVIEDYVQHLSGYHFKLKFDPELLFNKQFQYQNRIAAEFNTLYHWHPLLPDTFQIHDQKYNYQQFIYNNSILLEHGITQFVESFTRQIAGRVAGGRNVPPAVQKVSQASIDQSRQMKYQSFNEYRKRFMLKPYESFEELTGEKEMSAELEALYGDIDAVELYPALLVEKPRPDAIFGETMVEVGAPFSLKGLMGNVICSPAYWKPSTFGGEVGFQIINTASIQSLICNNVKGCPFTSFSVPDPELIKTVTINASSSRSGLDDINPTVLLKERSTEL

LX-2 cells = test: MTS cytotoxicity assay, normal cell line LX-2; assay type: cell-based; conditions: read-out: CC50 LX-2, normal cell line
How it was run: as §2

Hek293t cells = test: MTS cytotoxicity assay, normal cell line Hek293t; assay type: cell-based; conditions: read-out: CC50 Hek293t, 72 h
How it was run: as §1

| SMILES | IC50 (COX-1) | IC50 (HepG2) | IC50 (HeLa) | IC50 (Hep3B) | IC50 (MCF-7) | CC50 at 72 h [1] | IC50 (B16F1) | IC50 (CaCo-2) | IC50 (COLO205) | SI (selectivity index / selectivity ratio) (human recombinant COX-2) | IC50 (human recombinant COX-2) | CC50 (LX-2 cells) | CC50 (Hek293t cells) |
| --- | --- | --- | --- | --- | --- | --- | --- | --- | --- | --- | --- | --- | --- |
| COc1cccc(-c2nc(C)c(C(=O)Nc3ccc(Oc4ccccc4OC)cc3)s2)c1 [2i, N-(4-(2-Methoxyphenoxy)phenyl)-2-(3-methoxyphenyl)-4-methylthiazole-5-carboxamide] | 2.11 ± 1.08 µM | > 300 µM | > 300 µM | > 300 µM | > 300 µM | > 300 µM | > 300 µM | > 300 µM | > 300 µM | 0.651 | 3.24 ± 1.11 µM |  |  |
| COc1cc(NC(=O)c2sc(-c3cccc(OC)c3)nc2C)cc(OC)c1 [2d, N-(3,5-Dimethoxyphenyl)-2-(3-methoxyphenyl)-4-methylthiazole-5-carboxamide] | 1.57 ± 0.8 µM | > 300 µM | > 300 µM | > 300 µM | 144 ± 2.03 µM | > 300 µM | > 300 µM | > 300 µM | > 300 µM | 0.685 | 2.3 ± 0.25 µM |  |  |
| COc1cccc(-c2nc(C)c(C(=O)Nc3cccc(C(F)(F)F)c3)s2)c1 [2j, 2-(3-Methoxyphenyl)-4-methyl-N-(3-(trifluoromethyl)phenyl)thiazole-5-carboxamide] | 1.44 ± 0.51 µM | > 300 µM | > 300 µM | 299.2 ± 2.05 µM | > 300 µM | > 300 µM | > 300 µM | > 300 µM | > 300 µM | 1.507 | 0.957 ± 0.17 µM |  |  |
| COc1cccc(-c2nc(C)c(C(=O)Nc3cc(OC)ccc3OC)s2)c1 [2h, N-(2,5-Dimethoxyphenyl)-2-(3-methoxyphenyl)-4-methylthiazole-5-carboxamide] | 0.335 ± 0.19 µM | > 300 µM | 250.8 ± 2.42 µM | > 300 µM | > 300 µM | > 300 µM | > 300 µM | > 300 µM | > 300 µM | 0.272 | 1.23 ± 0.85 µM |  |  |
| COc1cccc(-c2nc(C)c(C(=O)Nc3ccccc3)s2)c1 [2f, 2-(3-Methoxyphenyl)-4-methyl-N-phenylthiazole-5-carboxamide] | 2.06 ± 1.21 µM | > 300 µM | > 300 µM | > 300 µM | > 300 µM | > 300 µM | > 300 µM | > 300 µM | > 300 µM | 0.630 | 3.26 ± 1.02 µM |  |  |
| COc1cccc(-c2nc(C)c(C(=O)Nc3cc(OC)c(OC)c(OC)c3)s2)c1 [2a, 2-(3-Methoxyphenyl)-4-methyl-N-(3,4,5-trimethoxyphenyl)thiazole-5-carboxamide] | 2.65 ± 0.78 µM | 60.8 ± 2.76 µM | > 300 µM | > 300 µM | > 300 µM | > 300 µM | > 300 µM | > 300 µM | > 300 µM | 2.766 and 2.76 | 0.95 µM and 0.958 µM |  |  |
| COc1cccc(-c2nc(C)c(C(=O)Nc3ccc(SC)cc3)s2)c1 [2e, 2-(3-Methoxyphenyl)-4-methyl-N-(4-(methylthio)phenyl)thiazole-5-carboxamide] | 1.53 ± 0.92 µM | > 300 µM | 223 ± 2.58 µM | 202.1 ± 1.99 µM | 163 ± 2.88 µM | > 300 µM | > 300 µM | > 300 µM | > 300 µM | 0.723 | 2.12 ± 1.48 µM |  |  |
| COc1cccc(-c2nc(C)c(C(=O)Nc3ccc(OC)c(OC)c3)s2)c1 [2c, N-(3,4-Dimethoxyphenyl)-2-(3-methoxyphenyl)-4-methylthiazole-5-carboxamide] | 0.278 ± 0.02 µM | > 300 µM | > 300 µM | > 300 µM | > 300 µM | > 300 µM | > 300 µM | > 300 µM | > 300 µM | 0.095 | 2.91 ± 1.08 µM |  |  |
| O=c1[nH]cc(F)c(=O)[nH]1 [5-FU, reference compound] |  |  |  |  |  |  |  |  |  |  |  | 8.45 ± 2.02 µM | 4.06 ± 1.82 µM |
| COc1cccc(-c2nc(C)c(C(=O)Nc3ccc(C(C)(C)C)cc3)s2)c1 [2b, N-(4-(tert-Butyl)phenyl)-2-(3-methoxyphenyl)-4-methylthiazole-5-carboxamide] | 0.239 ± 0.18 µM | > 300 µM | > 300 µM | > 300 µM | > 300 µM | 203.7 ± 1.89 µM | 74.2 ± 2.44 µM | > 300 µM | 30.8 ± 0.49 µM | 1.251 | 0.19 µM and 0.191 µM |  | 117 ± 2.05 µM |

Reference: PMC10433355 (ACS Omega, 2023)
